Measurements as given in paper PMC7555381 (International Journal of Nanomedicine, 2020).

Key:
[1] = test system: HCT116 (human colon cancer) tumor; test: In vivo tumor growth inhibition in HCT116 tumor-bearing mice; parameters: species or system BALB/c nude mice
Summary of the method: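 Female BALB/c nude mice, 6 weeks old, received 1×10⁷ HCT116 cells in PBS in the right dorsal flank. At 70–100 mm³, mice were randomised to the same seven arms: untreated; IV drug 3.3 or 10 mg/kg biweekly; oral aqueous drug 10 mg/kg daily; oral formulation at 2.5, 10 or 20 mg/kg daily, for 21 days. Mice were fasted 4 h before and 2 h after dosing. Caliper volume (width²×length×0.52) was recorded every 3 days, and tumors were weighed at day 21.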

[2] = test system: Madin–Darby Canine Kidney (MDCK) cells; test: In vitro cytotoxicity; assay type: cell-based; settings: 12 h
Summary of the method: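 MDCK cells seeded at 5×10³ cells/well in DMEM with 10% FBS and 1% penicillin/streptomycin, then held 24 h at 37°C. Treated with test formulations diluted in DMEM at 1, 10, 25, 50, 100, 250 and 500 µg/mL drug equivalent, with matching excipient-only controls, for 12 h. WST-8 was added for 2 h and absorbance read at 450 nm. Viability is expressed relative to untreated cells.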

[3] = test system: CT26 (murine colon cancer) tumor; test: In vivo tumor growth inhibition in CT26 tumor-bearing mice; parameters: species or system BALB/c mice
Summary of the method: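 Female BALB/c mice, 6 weeks old, received 1×10⁶ CT26 cells in PBS in the right dorsal flank. At 70–100 mm³, mice were randomised to seven groups of 14: untreated; IV drug 3.3 or 10 mg/kg once biweekly; oral aqueous drug 10 mg/kg daily; oral formulation at 2.5, 10 or 20 mg/kg equivalent daily, for 21 days. Mice were fasted 4 h before and 2 h after dosing. Caliper volume (width²×length×0.52) was recorded every 3 days. Day-21 tumors were weighed and stained for CD31, PCNA and TUNEL.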

In vitro drug release = assay type: physicochemical; settings: 37°C, 100 rpm
Summary of the method: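 Drug release from the formulation and from free drug was tested in 900 mL of 0.1 N HCl (pH 1.2) or phosphate buffer (pH 6.8). USP apparatus I (basket) was run at 100 rpm and 37±0.2°C. Results are given as cumulative percentage released over time.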

[4] = HCT116 tumors, day 21, groups OP-IV (10), ODSF (10), ODSF (20)
[5] = CT26, once-biweekly IV 10 mg/kg OP, 21 days

Question: Which “Reduction in tumor volume compared to controls” value ([1]; HCT116, once-biweekly IV 3.3 mg/kg OP) does the source give for `O=C1[O][Pt]2([NH][C@@H]3CCCC[C@H]3[NH]2)[O]C1=O` (relative stereo) [OP, cis-[(1R,2R)-1,2-cyclohexanediamine-N,N’] [oxalato(2)-O,O´] platinum] here?
Answer: 33.5%

Question: What about the “Numbers of CD31-positive microvessels compared to the control and OP-S (10) groups” value [1, 4] of the same molecule?
Answer: marked reductions

Question: And the “Numbers of PCNA-positive proliferating cells compared to the control and OP-S (10) groups” value [1, 4]?
Answer: marked reductions

Question: What about the “TUNEL-positive apoptotic cells compared to the control and OP-S (10) groups” value [1, 4] of the same molecule?
Answer: significantly greater numbers of TUNEL-positive apoptotic cells

Question: What about the Cell viability ([2]; 250 µg/mL) of the same molecule?
Answer: 74.8±6.82%

Question: And the Cell viability ([2]; 500 µg/mL)?
Answer: 55.3±7.79%

Question: What about the “Concentrations at which cytotoxicity was demonstrated” value [2] of the same molecule?
Answer: higher than 100 µg/mL

Question: And the “Inhibition of tumor growth rate compared to the control group” value ([3]; CT26, once-biweekly IV 3.3 mg/kg OP, 21 days)?
Answer: 40.0%

Question: And the “Tumor suppression compared to the OP-S (10) group” value [3, 5]?
Answer: 53.3%

Question: And the “Tumor suppression compared to the control group” value [3, 5]?
Answer: 70.2%

Question: And the “Reduction of isolated tumor mass compared to the controls” value ([3]; CT26, once-biweekly IV 10 mg/kg OP, day 21)?
Answer: 71.7%

Question: What about the “TUNEL-positive cells (apoptosis) compared to the controls” value ([3]; CT26 tumors, day 21, groups ODSF (10), ODSF (20), OP-IV (10)) of the same molecule?
Answer: significant increases in the number of TUNEL-positive cells

Question: And the “CD31-positive microvessels (immunohistochemistry)” value ([3]; CT26 tumors, day 21, groups OP-IV (3.3), OP-S (10), ODSF (10), ODSF (20))?
Answer: greater numbers of microvessels

Question: What about the “Numbers of PCNA-positive cells (proliferation)” value ([3]; CT26 tumors, day 21, groups OP-S, OP-IV (10), ODSF (10), ODSF (20), listed as OP-S) of the same molecule?
Answer: significantly higher

Question: And the Cumulative drug release (In vitro drug release; pH 1.2 (0.1 N HCl), at 60 min)?
Answer: exceeded 90%

Question: What about the Cumulative drug release (In vitro drug release; pH 6.8 phosphate buffer, at 120 min) of the same molecule?
Answer: exceeded 90%
